How the values were obtained:
[1] = target: T1, Dual specificity mitogen-activated protein kinase kinase 4 (Homo sapiens) (UniProt P45985); assay: Competitive binding affinity to MEK4 (unknown origin) at 10 uM in presence of ATP relative to control
T1 sequence (whole entry): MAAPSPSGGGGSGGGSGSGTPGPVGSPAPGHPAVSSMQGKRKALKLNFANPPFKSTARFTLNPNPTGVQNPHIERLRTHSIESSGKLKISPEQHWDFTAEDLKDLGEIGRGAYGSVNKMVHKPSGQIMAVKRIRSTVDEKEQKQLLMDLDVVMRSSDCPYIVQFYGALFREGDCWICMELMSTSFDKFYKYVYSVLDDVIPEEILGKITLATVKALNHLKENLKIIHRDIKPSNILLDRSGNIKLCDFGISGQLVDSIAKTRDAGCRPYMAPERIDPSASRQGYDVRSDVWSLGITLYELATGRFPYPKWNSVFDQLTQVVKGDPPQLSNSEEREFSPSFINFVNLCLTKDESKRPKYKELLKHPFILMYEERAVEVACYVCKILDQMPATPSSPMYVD

[2] = target: MAP/microtubule affinity-regulating kinase 3 (Homo sapiens) (UniProt P27448); assay: Competitive binding affinity to MARK3 (unknown origin) at 10 uM in presence of ATP relative to control
Sequence of MAP/microtubule affinity-regulating kinase 3 (Homo sapiens) (P27448 whole entry, looked up): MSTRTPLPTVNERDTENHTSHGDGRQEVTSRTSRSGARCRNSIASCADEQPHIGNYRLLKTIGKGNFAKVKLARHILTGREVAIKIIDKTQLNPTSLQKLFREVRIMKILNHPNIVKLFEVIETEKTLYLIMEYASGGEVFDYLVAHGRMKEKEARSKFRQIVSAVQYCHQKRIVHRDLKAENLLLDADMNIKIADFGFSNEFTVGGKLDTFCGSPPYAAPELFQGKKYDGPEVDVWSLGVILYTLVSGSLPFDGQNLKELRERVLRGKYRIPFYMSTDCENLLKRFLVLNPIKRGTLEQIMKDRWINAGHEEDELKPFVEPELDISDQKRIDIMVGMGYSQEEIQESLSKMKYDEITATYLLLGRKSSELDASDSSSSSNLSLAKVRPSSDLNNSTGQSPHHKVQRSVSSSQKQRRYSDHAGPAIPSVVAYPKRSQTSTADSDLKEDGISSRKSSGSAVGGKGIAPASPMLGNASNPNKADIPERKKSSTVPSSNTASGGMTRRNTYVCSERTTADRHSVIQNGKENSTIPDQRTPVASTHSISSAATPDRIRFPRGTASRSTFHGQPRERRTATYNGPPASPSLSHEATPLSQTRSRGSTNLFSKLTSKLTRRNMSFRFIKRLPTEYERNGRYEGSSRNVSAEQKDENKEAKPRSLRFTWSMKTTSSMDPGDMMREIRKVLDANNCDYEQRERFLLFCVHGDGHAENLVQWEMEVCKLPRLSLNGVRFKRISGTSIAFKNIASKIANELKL

[3] = target: T2, Inhibitor of nuclear factor kappa-B kinase subunit epsilon (Homo sapiens) (UniProt Q14164); assay: Competitive binding affinity to IKKepsilon (unknown origin) at 10 uM in presence of ATP relative to control
T2 sequence (whole entry): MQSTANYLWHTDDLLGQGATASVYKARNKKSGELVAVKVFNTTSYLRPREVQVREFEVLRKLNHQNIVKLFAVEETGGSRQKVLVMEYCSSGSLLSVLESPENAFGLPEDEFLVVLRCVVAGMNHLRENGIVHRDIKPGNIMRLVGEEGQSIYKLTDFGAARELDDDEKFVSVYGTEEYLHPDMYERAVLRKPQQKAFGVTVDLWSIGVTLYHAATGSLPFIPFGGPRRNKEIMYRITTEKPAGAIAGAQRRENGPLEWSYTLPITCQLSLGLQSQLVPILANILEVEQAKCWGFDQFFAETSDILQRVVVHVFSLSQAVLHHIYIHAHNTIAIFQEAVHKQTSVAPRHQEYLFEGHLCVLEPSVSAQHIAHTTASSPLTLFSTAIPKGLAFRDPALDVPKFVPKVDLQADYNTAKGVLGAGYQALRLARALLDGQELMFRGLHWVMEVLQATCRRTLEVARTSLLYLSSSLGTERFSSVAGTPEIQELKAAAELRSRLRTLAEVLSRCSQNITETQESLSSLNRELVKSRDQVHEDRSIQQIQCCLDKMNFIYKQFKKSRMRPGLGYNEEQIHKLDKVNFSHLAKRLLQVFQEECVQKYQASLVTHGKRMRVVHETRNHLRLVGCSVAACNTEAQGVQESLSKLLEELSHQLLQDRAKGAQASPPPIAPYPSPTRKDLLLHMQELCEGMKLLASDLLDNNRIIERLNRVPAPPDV

[4] = target: T3, Tyrosine-protein kinase ZAP-70 (Homo sapiens) (UniProt P43403); assay: Competitive binding affinity to ZAP70 (unknown origin) at 10 uM in presence of ATP relative to control
T3 sequence (whole entry): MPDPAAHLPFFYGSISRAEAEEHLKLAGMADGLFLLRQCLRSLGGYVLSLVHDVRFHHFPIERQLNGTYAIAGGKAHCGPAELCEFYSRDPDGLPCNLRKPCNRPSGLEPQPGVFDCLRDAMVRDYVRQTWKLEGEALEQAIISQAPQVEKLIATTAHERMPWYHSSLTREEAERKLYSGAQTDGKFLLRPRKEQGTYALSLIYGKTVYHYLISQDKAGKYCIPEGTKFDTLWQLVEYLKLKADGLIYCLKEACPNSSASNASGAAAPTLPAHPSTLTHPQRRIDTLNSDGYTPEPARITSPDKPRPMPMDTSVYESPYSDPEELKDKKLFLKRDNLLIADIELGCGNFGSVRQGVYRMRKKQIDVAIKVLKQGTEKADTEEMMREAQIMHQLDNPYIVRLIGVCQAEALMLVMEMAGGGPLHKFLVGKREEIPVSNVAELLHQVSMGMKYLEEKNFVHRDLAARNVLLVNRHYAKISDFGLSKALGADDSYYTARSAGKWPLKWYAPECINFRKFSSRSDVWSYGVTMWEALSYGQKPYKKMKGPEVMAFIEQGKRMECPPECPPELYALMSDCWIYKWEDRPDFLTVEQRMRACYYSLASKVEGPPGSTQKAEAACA

[5] = target: Aurora kinase B (Homo sapiens) (UniProt Q96GD4); assay: Competitive binding affinity to AURKB (unknown origin) at 10 uM in presence of ATP relative to control
Sequence of Aurora kinase B (Homo sapiens) (Q96GD4 whole entry): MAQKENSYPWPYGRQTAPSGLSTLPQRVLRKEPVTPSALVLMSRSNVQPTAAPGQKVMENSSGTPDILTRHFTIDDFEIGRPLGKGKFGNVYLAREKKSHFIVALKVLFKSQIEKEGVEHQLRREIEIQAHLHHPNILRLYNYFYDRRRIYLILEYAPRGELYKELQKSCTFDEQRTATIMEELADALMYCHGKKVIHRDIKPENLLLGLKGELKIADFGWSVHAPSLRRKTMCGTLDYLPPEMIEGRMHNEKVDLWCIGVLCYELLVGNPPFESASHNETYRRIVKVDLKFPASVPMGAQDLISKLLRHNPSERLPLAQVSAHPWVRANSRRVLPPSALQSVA
Summary of the method: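 In vitro ATP-site competition binding assay across a diverse panel of 128 kinases, with each compound tested at a single concentration. Kinase binding is expressed relative to control.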

[6] = target: Serine/threonine-protein kinase N1 (Homo sapiens) (UniProt Q16512); assay: Competitive binding affinity to PKN1 (unknown origin) at 10 uM in presence of ATP relative to control
Sequence of Serine/threonine-protein kinase N1 (Homo sapiens) (Q16512 2-942 limits assumed): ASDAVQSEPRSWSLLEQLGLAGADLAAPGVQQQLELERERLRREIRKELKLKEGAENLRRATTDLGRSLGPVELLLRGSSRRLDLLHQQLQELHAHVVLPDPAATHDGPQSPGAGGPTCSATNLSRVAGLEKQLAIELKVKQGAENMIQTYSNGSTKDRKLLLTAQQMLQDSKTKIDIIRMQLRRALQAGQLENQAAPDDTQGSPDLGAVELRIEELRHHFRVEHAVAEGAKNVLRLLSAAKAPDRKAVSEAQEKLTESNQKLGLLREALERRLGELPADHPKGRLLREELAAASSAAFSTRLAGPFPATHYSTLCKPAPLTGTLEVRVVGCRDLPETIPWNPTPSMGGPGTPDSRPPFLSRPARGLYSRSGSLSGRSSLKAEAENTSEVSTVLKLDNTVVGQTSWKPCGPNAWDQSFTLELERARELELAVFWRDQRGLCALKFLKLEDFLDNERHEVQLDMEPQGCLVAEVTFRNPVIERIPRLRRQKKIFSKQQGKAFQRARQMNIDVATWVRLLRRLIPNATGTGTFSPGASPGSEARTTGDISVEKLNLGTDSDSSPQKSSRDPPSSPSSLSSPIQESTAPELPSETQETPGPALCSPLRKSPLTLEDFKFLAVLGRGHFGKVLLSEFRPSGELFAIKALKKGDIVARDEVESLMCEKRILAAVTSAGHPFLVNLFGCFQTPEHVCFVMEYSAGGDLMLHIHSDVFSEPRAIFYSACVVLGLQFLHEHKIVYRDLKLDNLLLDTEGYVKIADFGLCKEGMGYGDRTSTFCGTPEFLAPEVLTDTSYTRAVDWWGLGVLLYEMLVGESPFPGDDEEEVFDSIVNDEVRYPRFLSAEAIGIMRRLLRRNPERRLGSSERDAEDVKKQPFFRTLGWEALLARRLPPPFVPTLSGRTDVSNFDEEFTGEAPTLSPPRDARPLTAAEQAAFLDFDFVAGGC

inhibition [1] [%] | inhibition [2] [%] | inhibition [3] [%] | inhibition [4] [%] | inhibition [5] [%] | inhibition [6] [%] | SMILES
99 | < 50 | < 50 | < 50 | < 50 | < 50 | O[C@H]1CC[C@H](Nc2nccc(-n3ncc4ccccc43)n2)CC1
97 | < 50 | < 50 | < 50 | < 50 | < 50 | O[C@H]1CC[C@H](Nc2nccc(-n3ccc4ccccc43)n2)CC1
> 85 |  |  |  |  |  | CS(=O)(=O)CCCOc1cccc2c1ccn2-c1ccnc(N[C@H]2CC[C@H](C(=O)N3CCC(O)CC3)CC2)n1
 |  |  | < 50 | 91 |  | O[C@H]1CC[C@H](Nc2nccc(-c3n[nH]c4ccccc34)n2)CC1
99 | < 50 | < 50 | < 50 | 68 | < 50 | O[C@H]1CC[C@H](Nc2nccc(-n3nnc4ccccc43)n2)CC1
